Data published in ChEMBL document CHEMBL1141440, “Sesquiterpene lactones from the roots of Ferula varia and their cytotoxic activity” (J Nat Prod, 2007).
≈ marks a conversion by molar mass, not a printed value.

Tests used:
[1] = Cytotoxicity against multidrug-resistant human KB-C2 cells in presence of 2.5 uM colchicine; type: functional, cell-based
Procedure, shortened: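 KB-C2 cells were kept in DMEM with 10% FBS and 5 µM colchicine, then tested for cytotoxicity with 2.5 µM colchicine added during exposure to samples. IC50 was given in µg/mL.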

[2] = target: ATP-dependent translocase ABCB1 (Homo sapiens, UniProt P08183); assay: Effect on P-glycoprotein expressed in KB-C2 cells assessed as increase in accumulation of rhodamine 123 at 50 uM; type: cell-based; settings: kb-c2, 50 µM
Procedure, shortened: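 For P-gp substrate accumulation, KB-C2 cells were incubated 2 h with 20 µM rhodamine 123 plus sample, then washed and lysed in 0.1% Triton X-100 in PBS. Retained fluorescence was measured and accumulation expressed as a percentage increase.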

[3] = tested on: MCF7; assay: Cytotoxicity against human MCF7 cells; type: functional, cell-based
Procedure, shortened: (§1)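 MCF7 breast and COLO205 colon carcinoma cells were cultured in RPMI1640 with 10% FBS at 37 °C in humidified 5% CO2-95% air. Cytotoxicity was read as IC50 in µg/mL.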

[4] = tested on: KB; assay: Cytotoxicity against human KB cells; type: functional, cell-based
Procedure, shortened: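 KB human epidermoid carcinoma cells were grown in DMEM with 10% FBS at 37 °C under humidified 5% CO2. Cytotoxicity was given as IC50 in µg/mL.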

[5] = tested on: COLO 205; assay: Cytotoxicity against human COLO205 cells; type: functional, cell-based; procedure, shortened: as §1
[6] = Cytotoxicity against doxorubicin-resistant human K562/Adr cells; type: functional, cell-based
Procedure, shortened: (§2)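 K562/Adr cells, a doxorubicin-resistant leukemia line, were grown in RPMI1640 with 10% FBS and 0.5 µM doxorubicin at 37 °C under humidified 5% CO2. Cytotoxicity was expressed as IC50 in µg/mL.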

[7] = Cytotoxicity against multidrug-resistant human KB-C2 cells; type: functional, cell-based
Procedure, shortened: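 KB-C2, a multidrug-resistant KB subline, was maintained in DMEM with 10% FBS and 5 µM colchicine at 37 °C under humidified 5% CO2. Cytotoxicity was reported as IC50 in µg/mL.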

[8] = tested on: K562; assay: Cytotoxicity against multidrug-resistant human K562 cells; type: functional, cell-based; settings: in the assay text read “human K562 cells” for “multidrug-resistant human K562 cells”; procedure, shortened: as §2

Chain of ATP-dependent translocase ABCB1 (P08183 whole entry): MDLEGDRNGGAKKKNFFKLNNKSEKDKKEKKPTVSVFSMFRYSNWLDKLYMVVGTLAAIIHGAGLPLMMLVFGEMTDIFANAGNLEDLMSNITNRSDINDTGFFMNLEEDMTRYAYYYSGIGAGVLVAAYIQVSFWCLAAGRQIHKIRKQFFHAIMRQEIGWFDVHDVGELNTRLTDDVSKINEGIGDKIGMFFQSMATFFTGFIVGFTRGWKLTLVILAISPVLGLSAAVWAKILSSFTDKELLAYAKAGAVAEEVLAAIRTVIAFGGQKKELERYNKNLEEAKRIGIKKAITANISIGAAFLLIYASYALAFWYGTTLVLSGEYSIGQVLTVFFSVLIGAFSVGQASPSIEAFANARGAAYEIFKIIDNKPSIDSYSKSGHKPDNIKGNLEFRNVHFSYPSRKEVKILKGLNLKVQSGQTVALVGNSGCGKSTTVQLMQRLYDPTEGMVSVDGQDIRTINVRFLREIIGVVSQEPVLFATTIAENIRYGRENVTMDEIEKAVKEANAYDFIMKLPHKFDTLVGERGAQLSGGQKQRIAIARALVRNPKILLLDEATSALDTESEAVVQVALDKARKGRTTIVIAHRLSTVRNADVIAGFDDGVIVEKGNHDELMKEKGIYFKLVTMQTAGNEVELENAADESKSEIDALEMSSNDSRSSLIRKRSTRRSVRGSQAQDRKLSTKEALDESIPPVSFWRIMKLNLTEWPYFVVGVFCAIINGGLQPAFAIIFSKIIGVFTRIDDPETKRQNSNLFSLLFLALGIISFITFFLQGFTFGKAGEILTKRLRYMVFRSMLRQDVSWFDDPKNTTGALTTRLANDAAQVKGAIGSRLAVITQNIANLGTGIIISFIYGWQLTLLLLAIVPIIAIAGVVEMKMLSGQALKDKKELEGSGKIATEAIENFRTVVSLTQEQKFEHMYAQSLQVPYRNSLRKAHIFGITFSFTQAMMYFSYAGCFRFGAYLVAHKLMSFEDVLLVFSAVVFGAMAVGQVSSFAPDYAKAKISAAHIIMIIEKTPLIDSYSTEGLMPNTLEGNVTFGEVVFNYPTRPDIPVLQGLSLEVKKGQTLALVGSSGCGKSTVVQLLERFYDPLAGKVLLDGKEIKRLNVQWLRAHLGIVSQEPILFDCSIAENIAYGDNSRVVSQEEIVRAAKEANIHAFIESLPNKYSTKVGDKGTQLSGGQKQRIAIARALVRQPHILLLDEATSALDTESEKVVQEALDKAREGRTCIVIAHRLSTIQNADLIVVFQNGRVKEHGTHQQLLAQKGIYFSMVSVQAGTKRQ

Activity [2] [%] | Structure (SMILES) | IC50 [1] [µg/mL] | IC50 [3] [µg/mL] | IC50 [4] [µg/mL] | IC50 [5] [µg/mL] | IC50 [6] [µg/mL] | IC50 [7] [µg/mL] | IC50 [8] [µg/mL]
114 | C/C=C(\C)C(=O)O[C@H]1C[C@](C)(O)C2CC=C(C)[C@H]2[C@@H]2OC(=O)[C@H](C)[C@@H]21 (some centres not stated) | 25.4 | > 100 | > 100 | > 100 | > 100 | > 100 | > 100
– | C=C1C=C[C@@H](OC(=O)/C(C)=C/C)[C@@]2(C)CC[C@@H]3[C@@H](OC(=O)[C@]3(C)O)[C@H]12 | – | > 100 | > 100 | > 100 | > 100 | > 100 | > 100
– | C=C1[C@@H](OC(=O)C(C)CC)C=C[C@@]2(C)CC[C@@H]3[C@@H](OC(=O)[C@@H]3C)[C@H]12 (some centres not stated) | – | > 100 | > 100 | > 100 | > 100 | > 100 | > 100
– | COc1cccc2c1C(=O)c1c(O)c3c(c(O)c1C2=O)C[C@@](O)(C(=O)CO)C[C@@H]3O[C@H]1C[C@H](N)[C@H](O)[C@H](C)O1 [DOXORUBICIN] | – | – | 0.22 (≈ 0.405 µM) | – | 15.3 (≈ 28.1 µM) | > 100 | 0.45 (≈ 0.828 µM)
169 | C=C1[C@H]2O[C@H]2[C@@H](OC(=O)/C(C)=C/C)[C@@]2(C)CC[C@@H]3[C@@H](OC(=O)[C@@]3(O)COC(=O)/C(C)=C\C)[C@H]12 | 48.3 | > 100 | 91.4 (≈ 198 µM) | > 100 | > 100 | 98 (≈ 213 µM) | > 100
– | C=C1C=C[C@@H](OC(=O)/C(C)=C/C)[C@@]2(C)CC[C@@H]3[C@@H](OC(=O)[C@@H]3C)[C@H]12 [OOPODIN] | 13.8 | – | 34.7 (≈ 105 µM) | – | 25.4 (≈ 76.9 µM) | 24.7 (≈ 74.8 µM) | 35.1 (≈ 106 µM)
– | C=C1C(=O)O[C@@H]2[C@H]1CC[C@]1(C)[C@H](OC(=O)/C(C)=C/C)C=CC(=C)[C@@H]21 [DEHYDROOOPODIN] | 55.8 | – | 46.1 (≈ 140 µM) | – | > 100 | 56.9 (≈ 173 µM) | 36.8 (≈ 112 µM)
